Target: T1, Vitamin D3 receptor (Homo sapiens) (UniProt P11473)
T1 sequence (whole entry): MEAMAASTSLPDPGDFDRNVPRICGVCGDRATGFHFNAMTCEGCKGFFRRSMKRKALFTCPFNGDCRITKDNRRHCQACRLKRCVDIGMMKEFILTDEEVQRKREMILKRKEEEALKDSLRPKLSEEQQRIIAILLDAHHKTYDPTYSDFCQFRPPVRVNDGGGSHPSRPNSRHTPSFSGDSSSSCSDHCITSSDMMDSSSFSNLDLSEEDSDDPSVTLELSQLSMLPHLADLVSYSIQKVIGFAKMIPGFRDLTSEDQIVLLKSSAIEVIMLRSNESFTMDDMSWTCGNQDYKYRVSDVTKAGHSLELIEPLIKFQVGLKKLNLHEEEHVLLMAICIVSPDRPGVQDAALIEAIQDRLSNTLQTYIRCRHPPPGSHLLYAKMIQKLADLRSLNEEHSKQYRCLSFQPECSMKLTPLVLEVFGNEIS
Experiment: Antagonist activity at VDR LBD (unknown origin) using Alexa Fluor 647-labeled SRC2-3 as substrate incubated for 2 hrs in presence of calcitriol by fluorescence polarization assay
Summary of the method: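 VDR-LBD (0.1 μM) with Alexa Fluor 647-labelled SRC2-3 (17.5 nM) and 10 nM 1,25(OH)2D3 in 25 mM PIPES, 50 mM NaCl, 0.01% NP-40, pH 6.75. Compounds were serially diluted 1:2 from 10 mM DMSO stocks and incubated 2 h. Polarization was read at 635/685 nm. Three independent experiments in quadruplicate; IC50 by variable-slope nonlinear regression.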

Structure (SMILES): CC(C)CCC[C@@H](C)[C@H]1CC[C@H]2C3=CC=C4C[C@@H](O)CC[C@]4(C)[C@H]3CC[C@]12C
- Activity: > 100 µM

— ChEMBL document CHEMBL5154854, “Identification of a Vitamin-D Receptor Antagonist, MeTC7, which Inhibits the Growth of Xenograft and Transgenic Tumors In Vivo” (J Med Chem, 2022)
